Results taken from paper PMC5362249 (Biochemical pharmacology, 2016).

Assays:
[1] = target: T1, Mrp4 (Mus musculus, UniProt E9Q236); assay: Effect of MK571 on tissue distribution of vaginally administered TFV; format: in vivo
T1 sequence (E9Q236 1-1325): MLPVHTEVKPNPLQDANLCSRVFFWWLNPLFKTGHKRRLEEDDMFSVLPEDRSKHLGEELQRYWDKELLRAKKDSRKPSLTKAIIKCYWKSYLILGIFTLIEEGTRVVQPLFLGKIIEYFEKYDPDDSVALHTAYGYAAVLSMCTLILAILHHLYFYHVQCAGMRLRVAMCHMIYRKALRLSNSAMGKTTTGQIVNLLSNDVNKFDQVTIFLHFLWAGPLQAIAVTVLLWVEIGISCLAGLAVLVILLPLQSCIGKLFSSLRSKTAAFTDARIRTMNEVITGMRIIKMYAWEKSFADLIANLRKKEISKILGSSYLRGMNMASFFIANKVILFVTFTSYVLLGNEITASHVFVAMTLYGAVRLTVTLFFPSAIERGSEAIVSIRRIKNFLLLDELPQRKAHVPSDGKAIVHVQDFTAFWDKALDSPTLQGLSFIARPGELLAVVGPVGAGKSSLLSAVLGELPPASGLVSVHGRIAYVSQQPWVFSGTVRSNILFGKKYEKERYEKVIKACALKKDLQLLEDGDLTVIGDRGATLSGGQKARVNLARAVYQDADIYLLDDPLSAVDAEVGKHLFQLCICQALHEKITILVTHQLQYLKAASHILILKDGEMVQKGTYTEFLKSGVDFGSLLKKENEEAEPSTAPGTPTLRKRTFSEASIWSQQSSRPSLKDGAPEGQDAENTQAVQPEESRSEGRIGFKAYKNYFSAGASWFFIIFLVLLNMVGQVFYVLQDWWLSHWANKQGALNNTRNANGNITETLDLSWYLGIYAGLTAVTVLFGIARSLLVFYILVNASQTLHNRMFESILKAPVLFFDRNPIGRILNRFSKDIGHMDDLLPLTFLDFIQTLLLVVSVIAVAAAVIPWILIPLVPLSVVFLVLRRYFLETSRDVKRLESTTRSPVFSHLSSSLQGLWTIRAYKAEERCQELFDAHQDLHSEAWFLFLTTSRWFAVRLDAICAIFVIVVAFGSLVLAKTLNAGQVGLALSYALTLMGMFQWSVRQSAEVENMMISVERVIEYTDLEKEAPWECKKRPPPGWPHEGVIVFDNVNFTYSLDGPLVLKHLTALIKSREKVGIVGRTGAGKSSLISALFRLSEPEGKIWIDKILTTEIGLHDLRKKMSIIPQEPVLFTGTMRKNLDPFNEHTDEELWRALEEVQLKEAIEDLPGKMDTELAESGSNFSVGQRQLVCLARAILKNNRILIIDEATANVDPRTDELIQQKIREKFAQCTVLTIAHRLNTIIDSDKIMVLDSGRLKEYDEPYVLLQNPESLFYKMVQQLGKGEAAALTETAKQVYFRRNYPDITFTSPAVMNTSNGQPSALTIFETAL
Procedure, shortened: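 Synchronized mice got IP saline or MK571 (100 μL, 7.5 mg/mL), then 20 μL vaginal gel 30 min later. Gel: 2.7% universal placebo (pH 4.4) with 3H-TFV plus unlabelled TFV, ±MK571. Ketamine/xylazine IP 5 min before gel. At 0.5 and 1 h: CVL (8 × 25 μL saline), plasma, tissues. Scintillation counting; total TFV from labelled:unlabelled ratio. 7–13 mice per point; ANOVA.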

[2] = target: T1, Mrp4; assay: Effect of MK571 on tissue distribution of IP-administered TFV; format: in vivo
Procedure, shortened: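 Synchronized mice received 100 μL saline or saline containing 7.5 mg/mL MK571 IP. 15 min later they received 100 μL 3H-TFV in saline IP (0.94 × 10−5 mmol/mL, 125 μCi/mL). At 1.5 h: CVL (3 × 20 μL saline), plasma and tissues. Samples were dissolved in Solvable overnight at 50 °C, decolorized with H2O2 (50 °C, 1 h), then counted by scintillation. Two groups compared by t-test.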

[3] = In vitro release of TFV from gels, Franz cell apparatus; format: physicochemical
Procedure, shortened: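 Gels containing TFV, with or without MK571, were placed in the donor chamber of a Franz cell with PBS in the acceptor chamber. Acceptor TFV concentration over time gave cumulative release (30 and 60 min) and Papp. Three gels per group, mean ± SD.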

[4] = target: glucocorticoid receptor (GR); settings: agonist; approximate; cited from earlier work
[5] = system: NRs for estrogen; settings: cited from earlier work
[6] = system: NRs for mineralocorticoids; settings: cited from earlier work
[7] = system: P-gp (Abcb1a); assay: Real-time RT-PCR of transporter mRNA in mouse tissues after exogenous hormones; format: in vivo; settings: uterus and endocervix; Gapdh-normalized
Procedure, shortened: (§1)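 Tissues were taken from naturally cycling mice at estrus or diestrus (vaginal cytology staging) and from PMSG- or Depo-Provera-synchronized mice, 3–5 mice each. Real-time RT-PCR transporter mRNA was normalized to Gapdh by the 2−ΔCt method; Student's t-test between stages.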

[8] = system: P-gp (Abcb1b); assay: as above; format: in vivo; settings: uterus and ectocervix; Gapdh-normalized
Procedure, shortened: as §1

[9] = system: Bcrp (Abcg2); assay: as above; format: in vivo; settings: uterus; Gapdh-normalized
Procedure, shortened: as §1

[10] = system: Mrp4 (Abcc4); assay: as above; format: in vivo; settings: uterus, endocervix, and colorectum; Gapdh-normalized
Procedure, shortened: as §1

[11] = system: P-gp (Abcb1a/1b) protein; format: in vivo, mouse; settings: endocervix, ectocervix, vagina
Procedure, shortened: (§2)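 Tissues came from natural estrus and diestrus mice (staged by vaginal cytology) and synchronized mice (estrus 24 h after PMSG; diestrus 7 days after first Depo-Provera), at least 3 mice each. Primary antibody dilutions: P-gp 1:15, Bcrp 1:25, Mrp4 1:15, overnight at 4 °C. Then biotinylated secondary (1:200, 30 min RT), ABC 30 min, AEC, hematoxylin. Non-immune IgG as negative control.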

[12] = system: Bcrp protein; format: in vivo, mouse; settings: compared to the natural estrous stages
Procedure, shortened: as §2

[13] = system: Mrp4 protein; format: in vivo, mouse; settings: endocervix, ectocervix, and vagina; vs natural estrous cycle
Procedure, shortened: as §2

[14] = MK571 incorporated into TFV gel vs control, 0.5 h post gel
[15] = MK571 incorporated into TFV gel vs control, 1.0 h

Question: Which “TFV concentrations in plasma, uterus, and colorectum” value ([1]; MK571 IP solution 30 min before vaginal TFV gel vs TFV gel only) does the source give for `CN(C)C(=O)CCSC(SCCC(=O)O)c1cccc(/C=C/c2ccc3ccc(Cl)cc3n2)c1` (stereo not drawn) [MK571] here?
Answer: The value was “only slightly increased or remained unchanged”.

Question: What about the “TFV concentration in CVL and endocervix” value [1, 14] of the same molecule?
Answer: Its value is “remained unchanged”.

Question: And the “TFV concentration in mouse vaginal tissue” value [1, 14]?
Answer: Its value is “significantly higher”.

Question: What about the “TFV concentration in plasma, uterus, ectocervix, and colorectum” value [1, 14] of the same molecule?
Answer: Its value is “slightly, but not significantly, increased”.

Question: What about the “TFV CVL concentration” value [1, 15] of the same molecule?
Answer: The value was “significantly decreased”.

Question: What about the “TFV concentration in plasma and uterus” value [1, 15] of the same molecule?
Answer: Its value is “remained unchanged”.

Question: What about the “TFV concentration in the colorectum” value [1, 15] of the same molecule?
Answer: Its value is “significantly increased”.

Question: And the “decrease in TFV concentration in endocervix, ectocervix, and vagina” value [1, 15]?
Answer: The value was “not statistically significant”.

Question: And the “TFV concentration in CVL and vagina” value ([2]; MK571 IP 15 min before IP TFV, 1.5 h post-TFV, p = 0.04)?
Answer: Its value is “increased”.

Question: What about the TFV colorectum/plasma ratio ([2]; MK571 IP co-administration, IP TFV, 1.5 h, p = 0.006) of the same molecule?
Answer: Its TFV colorectum/plasma ratio is “significantly increased”.

Question: And the TFV vagina/plasma ratio ([2]; MK571 IP co-administration, IP TFV, 1.5 h, p = 0.03)?
Answer: Its TFV vagina/plasma ratio is “significantly increased”.

Question: What about the “permeability coefficient Papp of TFV, gel with vs without MK571” value ([3]; Franz cell apparatus, acceptor chamber) of the same molecule?
Answer: The value was “almost identical”.

Question: And the “impact of MK571 incorporation into the gel on in vitro release profile of TFV” value ([3]; vs gel containing TFV alone, Franz cell, PBS acceptor)?
Answer: Its value is “did not have any impact”.

Question: For `CC(=O)O[C@]1(C(C)=O)CC[C@H]2[C@@H]3C[C@H](C)C4=CC(=O)CC[C@]4(C)[C@H]3CC[C@@]21C` [MPA, medroxyprogesterone acetate], which EC50 [4] is on record?
Answer: Its EC50 is ~10 nM.

Question: What about the “binding to nuclear receptor” value [5] of the same molecule?
Answer: Its value is “does not bind significantly”.

Question: And the “binding to nuclear receptor” value [6]?
Answer: The value was “does not bind significantly”.

Question: For `C[C@H](Cn1cnc2c(N)ncnc21)OCP(=O)(O)O` [TFV, tenofovir], which “TFV distribution compared to its plasma concentration” value ([2]; after IP administration, 1.5 h) is on record?
Answer: Its value is “preferentially distributed into cervicovaginal tissues and fluid”.

Question: Which results are given for “PMSG: exogenous hormone known to stimulate estrogen levels, used to synchronize mice into estrus”?
Answer: Abcb1a mRNA level compared to either stage of the natural cycle [7]: significantly altered; Abcb1b mRNA level compared to either stage of the natural cycle [8]: significantly altered; Bcrp mRNA level compared to either stage of the natural cycle [9]: significantly altered; Mrp4 mRNA level compared to either stage of the natural cycle [10]: significantly altered; P-gp protein abundance or localization compared to natural estrous cycle [11]: did not exert an obvious effect; Bcrp protein density in vaginal epithelium [12]: appeared to decrease; epithelial and stromal abundance of Mrp4 protein [13]: decreased
